Measured values published in ChEMBL document CHEMBL3286116, “Synthesis, biological evaluation and structure-activity correlation study of a series of imidazol-based compounds as Candida albicans inhibitors” (Eur J Med Chem, 2014).
≈ marks a conversion by molar mass, not a printed value.

Legend:
Type in all cases: functional
[1] = test system: Nakaseomyces glabratus; assay: Antifungal activity against Candida glabrata PMC 0807 after 48 hrs by CLSI broth microdilution method; conditions: PMC 0807, 48 h
How it was run: (§1)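 Yeast CLSI broth microdilution (M27-A3). Compounds dissolved in DMSO at 100× the top test concentration, then diluted as serial two-fold dilutions in RPMI 1640 to final 0.125–64. Inoculum was 1.0–1.5 × 10^3 cells mL−1, incubated at 35 °C and read for growth at 48 h. MIC is the lowest concentration giving ≥50% growth inhibition versus growth control. Reported as the median of five replicates and as the geometric mean.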

[2] = test system: Pichia kudriavzevii; assay: Antifungal activity against Candida krusei PMC 0613 after 48 hrs by CLSI broth microdilution method; conditions: PMC 0613, 48 h; how it was run: as §1
[3] = test system: Trichophyton mentagrophytes; assay: Antifungal activity against Trichophyton mentagrophytes PMC 6515 after 72 hrs by CLSI broth microdilution method; conditions: PMC 6515, 72 h
How it was run: (§2)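 Dermatophytes tested by CLSI broth microdilution for filamentous fungi (M38-A2). Serial two-fold dilutions of DMSO-dissolved compound in RPMI 1640, final 0.125–64. Inoculum was 0.4–5 × 10^4 CFU mL−1, incubated at 35 °C and read at 72 h. MIC80 is the lowest concentration giving ≥80% growth inhibition versus growth control. Median of five replicates, plus geometric mean.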

[4] = test system: Candida albicans; assay: Antifungal activity against Candida albicans ATCC 24433 after 48 hrs by CLSI broth microdilution method; conditions: ATCC 24433, 48 h; how it was run: as §1
[5] = test system: Cryptococcus neoformans; assay: Antifungal activity against Cryptococcus neoformans PMC 2107 after 72 hrs by CLSI broth microdilution method; conditions: PMC 2107, 72 h
How it was run: (§3)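 Cryptococcus neoformans tested by CLSI broth microdilution in RPMI 1640, with serial two-fold dilutions from DMSO stocks at 100× the top concentration, final 0.125–64. Inoculum was 1.0–1.5 × 10^3 cells mL−1 at 35 °C, with growth read at 72 h. MIC is the lowest concentration with ≥50% growth inhibition versus control. Median of five replicates, plus geometric mean.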

[6] = test system: Pichia kudriavzevii; assay: Antifungal activity against Candida krusei DSM 6128 after 48 hrs by CLSI broth microdilution method; conditions: DSM 6128, 48 h; how it was run: as §1
[7] = test system: Candida albicans; assay: Antifungal activity against Candida albicans ATCC 10261 after 48 hrs by CLSI broth microdilution method; conditions: ATCC 10261, 48 h; how it was run: as §1
[8] = test system: Candida tropicalis; assay: Antifungal activity against Candida tropicalis DSM 11953 after 48 hrs by CLSI broth microdilution method; conditions: DSM 11953, 48 h; how it was run: as §1
[9] = test system: Trichophyton mentagrophytes; assay: Antifungal activity against Trichophyton mentagrophytes PMC 6552 after 72 hrs by CLSI broth microdilution method; conditions: PMC 6552, 72 h; how it was run: as §2
[10] = test system: Cryptococcus neoformans; assay: Antifungal activity against Cryptococcus neoformans PMC 2136 after 72 hrs by CLSI broth microdilution method; conditions: PMC 2136, 72 h; how it was run: as §3
[11] = test system: Nannizzia gypsea; assay: Antifungal activity against Microsporum gypseum PMC 7331 after 72 hrs by CLSI broth microdilution method; conditions: PMC 7331, 72 h; how it was run: as §2
[12] = test system: Cryptococcus neoformans; assay: Antifungal activity against Cryptococcus neoformans DSM 11959 after 72 hrs by CLSI broth microdilution method; conditions: DSM 11959, 72 h; how it was run: as §3
[13] = test system: Trichophyton mentagrophytes; assay: Antifungal activity against Trichophyton mentagrophytes PMC 6509 after 72 hrs by CLSI broth microdilution method; conditions: PMC 6509, 72 h; how it was run: as §2
[14] = test system: Cryptococcus neoformans; assay: Antifungal activity against Cryptococcus neoformans PMC 2123 after 72 hrs by CLSI broth microdilution method; conditions: PMC 2123, 72 h; how it was run: as §3
[15] = test system: Nannizzia gypsea; assay: Antifungal activity against Microsporum gypseum DSM 3824 after 72 hrs by CLSI broth microdilution method; conditions: DSM 3824, 72 h; how it was run: as §2
[16] = test system: Trichophyton mentagrophytes; assay: Antifungal activity against Trichophyton mentagrophytes PMC 6531 after 72 hrs by CLSI broth microdilution method; conditions: PMC 6531, 72 h; how it was run: as §2
[17] = test system: Candida albicans; assay: Antifungal activity against Candida albicans ATCC 90028 after 48 hrs by CLSI broth microdilution method; conditions: ATCC 90028, 48 h; how it was run: as §1
[18] = test system: Candida albicans; assay: Antifungal activity against Candida albicans ATCC 10231 after 48 hrs by CLSI broth microdilution method; conditions: ATCC 10231, 48 h; how it was run: as §1
[19] = test system: Cryptococcus neoformans; assay: Antifungal activity against Cryptococcus neoformans PMC 2102 after 72 hrs by CLSI broth microdilution method; conditions: PMC 2102, 72 h; how it was run: as §3
[20] = test system: Candida albicans; assay: Antifungal activity against Candida albicans PMC 1011 after 48 hrs by CLSI broth microdilution method; conditions: PMC 1011, 48 h; how it was run: as §1
[21] = test system: Cryptococcus neoformans; assay: Antifungal activity against Cryptococcus neoformans PMC 2111 after 72 hrs by CLSI broth microdilution method; conditions: PMC 2111, 72 h; how it was run: as §3
[22] = test system: Nannizzia gypsea; assay: Antifungal activity against Microsporum gypseum PMC 7303 after 72 hrs by CLSI broth microdilution method; conditions: PMC 7303, 72 h; how it was run: as §2
[23] = test system: Candida tropicalis; assay: Antifungal activity against Candida tropicalis PMC 0910 after 48 hrs by CLSI broth microdilution method; conditions: PMC 0910, 48 h; how it was run: as §1
[24] = test system: Cryptococcus neoformans; assay: Antifungal activity against Cryptococcus neoformans PMC 2103 after 72 hrs by CLSI broth microdilution method; conditions: PMC 2103, 72 h; how it was run: as §3
[25] = test system: Candida albicans; assay: Antifungal activity against Candida albicans ATCC 3153 after 48 hrs by CLSI broth microdilution method; conditions: ATCC 3153, 48 h; how it was run: as §1
[26] = test system: Trichophyton mentagrophytes; assay: Antifungal activity against Trichophyton mentagrophytes PMC 6503 after 72 hrs by CLSI broth microdilution method; conditions: PMC 6503, 72 h; how it was run: as §2
[27] = test system: Candida parapsilosis; assay: Antifungal activity against Candida parapsilosis DSM 11224 after 48 hrs by CLSI broth microdilution method; conditions: Lodderomyces parapsilosis, DSM 11224, 48 h; how it was run: as §1
[28] = test system: Candida albicans; assay: Antifungal activity against Candida albicans ATCC 20891 after 48 hrs by CLSI broth microdilution method; conditions: ATCC 20891, 48 h; how it was run: as §1
[29] = test system: Candida parapsilosis; assay: Antifungal activity against Candida parapsilosis ATCC 22019 after 48 hrs by CLSI broth microdilution method; conditions: Lodderomyces parapsilosis, ATCC 22019, 48 h; how it was run: as §1
[30] = test system: Nakaseomyces glabratus; assay: Antifungal activity against Candida glabrata PMC 0805 after 48 hrs by CLSI broth microdilution method; conditions: PMC 0805, 48 h; how it was run: as §1
[31] = test system: Candida albicans; assay: Antifungal activity against Candida albicans ATCC 76615 after 48 hrs by CLSI broth microdilution method; conditions: ATCC 76615, 48 h; how it was run: as §1
[32] = test system: Cryptococcus neoformans; assay: Antifungal activity against Cryptococcus neoformans PMC 2115 after 72 hrs by CLSI broth microdilution method; conditions: PMC 2115, 72 h; how it was run: as §3
[33] = test system: Trichophyton mentagrophytes; assay: Antifungal activity against Trichophyton mentagrophytes DSM 4870 after 72 hrs by CLSI broth microdilution method; conditions: DSM 4870, 72 h; how it was run: as §2

Structure (SMILES)	MIC50 [1] [µg/mL]	MIC50 [2] [µg/mL]	MIC80 [3] [µg/mL]	MIC50 [4] [µg/mL]	MIC50 [5] [µg/mL]	MIC50 [6] [µg/mL]	MIC50 [7] [µg/mL]	MIC50 [8] [µg/mL]	MIC80 [9] [µg/mL]	MIC50 [10] [µg/mL]	MIC80 [11] [µg/mL]	MIC50 [12] [µg/mL]	MIC80 [13] [µg/mL]	MIC50 [14] [µg/mL]	MIC80 [15] [µg/mL]	MIC80 [16] [µg/mL]	MIC50 [17] [µg/mL]	MIC50 [18] [µg/mL]	MIC50 [19] [µg/mL]	MIC50 [20] [µg/mL]	other results
O=C(OC(Cn1ccnc1)c1ccc(F)cc1)N1CCN(c2ncccc2[N+](=O)[O-])CC1 (centres undefined)	32 (≈ 72.7 µM)	4 (≈ 9.08 µM)	32 (≈ 72.7 µM)	8 (≈ 18.2 µM)	1 (≈ 2.27 µM)	16 (≈ 36.3 µM)	8 (≈ 18.2 µM)	32 (≈ 72.7 µM)	32 (≈ 72.7 µM)	2 (≈ 4.54 µM)	32 (≈ 72.7 µM)	4 (≈ 9.08 µM)	64 (≈ 145 µM)	16 (≈ 36.3 µM)	32 (≈ 72.7 µM)	32 (≈ 72.7 µM)	4 (≈ 9.08 µM)	16 (≈ 36.3 µM)	8 (≈ 18.2 µM)	4 (≈ 9.08 µM)	MIC50 [21]: 8 µg/mL (≈ 18.2 µM); MIC80 [22]: 64 µg/mL (≈ 145 µM); MIC50 [23]: 16 µg/mL (≈ 36.3 µM); MIC50 [24]: 2 µg/mL (≈ 4.54 µM); MIC50 [25]: 16 µg/mL (≈ 36.3 µM); MIC80 [26]: 32 µg/mL (≈ 72.7 µM); MIC50 [27]: 2 µg/mL (≈ 4.54 µM); MIC50 [28]: 8 µg/mL (≈ 18.2 µM); MIC50 [29]: 16 µg/mL (≈ 36.3 µM); MIC50 [30]: 8 µg/mL (≈ 18.2 µM); MIC50 [31]: 64 µg/mL (≈ 145 µM); MIC50 [32]: 16 µg/mL (≈ 36.3 µM); MIC80 [33]: 32 µg/mL (≈ 72.7 µM)
O=C(OC(Cn1ccnc1)c1ccc(Cl)cc1)N1CCN(C(=O)c2ccco2)CC1 (centres undefined)	128 (≈ 298 µM)	128 (≈ 298 µM)	128 (≈ 298 µM)	128 (≈ 298 µM)	32 (≈ 74.6 µM)	128 (≈ 298 µM)	32 (≈ 74.6 µM)	128 (≈ 298 µM)	128 (≈ 298 µM)	128 (≈ 298 µM)	128 (≈ 298 µM)	128 (≈ 298 µM)	128 (≈ 298 µM)	32 (≈ 74.6 µM)	128 (≈ 298 µM)	128 (≈ 298 µM)	32 (≈ 74.6 µM)	64 (≈ 149 µM)	128 (≈ 298 µM)	128 (≈ 298 µM)	MIC50 [21]: 128 µg/mL (≈ 298 µM); MIC80 [22]: 128 µg/mL (≈ 298 µM); MIC50 [23]: 128 µg/mL (≈ 298 µM); MIC50 [24]: 128 µg/mL (≈ 298 µM); MIC50 [25]: 32 µg/mL (≈ 74.6 µM); MIC80 [26]: 128 µg/mL (≈ 298 µM); MIC50 [27]: 128 µg/mL (≈ 298 µM); MIC50 [28]: 64 µg/mL (≈ 149 µM); MIC50 [29]: 128 µg/mL (≈ 298 µM); MIC50 [30]: 128 µg/mL (≈ 298 µM); MIC50 [31]: 64 µg/mL (≈ 149 µM); MIC50 [32]: 128 µg/mL (≈ 298 µM); MIC80 [33]: 128 µg/mL (≈ 298 µM)
O=C(OC(Cn1ccnc1)c1ccc(F)cc1)N1CCN(c2ccc([N+](=O)[O-])cc2)CC1 (centres undefined)	64 (≈ 146 µM)	16 (≈ 36.4 µM)	64 (≈ 146 µM)	32 (≈ 72.8 µM)	16 (≈ 36.4 µM)	64 (≈ 146 µM)	8 (≈ 18.2 µM)	128 (≈ 291 µM)	32 (≈ 72.8 µM)	16 (≈ 36.4 µM)	32 (≈ 72.8 µM)	16 (≈ 36.4 µM)	64 (≈ 146 µM)	128 (≈ 291 µM)	64 (≈ 146 µM)	64 (≈ 146 µM)	8 (≈ 18.2 µM)	32 (≈ 72.8 µM)	32 (≈ 72.8 µM)	8 (≈ 18.2 µM)	MIC50 [21]: 16 µg/mL (≈ 36.4 µM); MIC80 [22]: 32 µg/mL (≈ 72.8 µM); MIC50 [23]: 32 µg/mL (≈ 72.8 µM); MIC50 [24]: 8 µg/mL (≈ 18.2 µM); MIC50 [25]: 16 µg/mL (≈ 36.4 µM); MIC80 [26]: 32 µg/mL (≈ 72.8 µM); MIC50 [27]: 4 µg/mL (≈ 9.1 µM); MIC50 [28]: 8 µg/mL (≈ 18.2 µM); MIC50 [29]: 16 µg/mL (≈ 36.4 µM); MIC50 [30]: 64 µg/mL (≈ 146 µM); MIC50 [31]: 128 µg/mL (≈ 291 µM); MIC50 [32]: 64 µg/mL (≈ 146 µM); MIC80 [33]: 64 µg/mL (≈ 146 µM)
